Twelve compounds from ChEMBL document CHEMBL2163312, “Virtual screening identifies novel sulfonamide inhibitors of ecto-5'-nucleotidase” (J Med Chem, 2012) can be followed below.

pIC50: −log10 of the molar value.

The assay addresses T1, 5'-nucleotidase (Rattus norvegicus, UniProt P21588).
T1 sequence (P21588 whole entry): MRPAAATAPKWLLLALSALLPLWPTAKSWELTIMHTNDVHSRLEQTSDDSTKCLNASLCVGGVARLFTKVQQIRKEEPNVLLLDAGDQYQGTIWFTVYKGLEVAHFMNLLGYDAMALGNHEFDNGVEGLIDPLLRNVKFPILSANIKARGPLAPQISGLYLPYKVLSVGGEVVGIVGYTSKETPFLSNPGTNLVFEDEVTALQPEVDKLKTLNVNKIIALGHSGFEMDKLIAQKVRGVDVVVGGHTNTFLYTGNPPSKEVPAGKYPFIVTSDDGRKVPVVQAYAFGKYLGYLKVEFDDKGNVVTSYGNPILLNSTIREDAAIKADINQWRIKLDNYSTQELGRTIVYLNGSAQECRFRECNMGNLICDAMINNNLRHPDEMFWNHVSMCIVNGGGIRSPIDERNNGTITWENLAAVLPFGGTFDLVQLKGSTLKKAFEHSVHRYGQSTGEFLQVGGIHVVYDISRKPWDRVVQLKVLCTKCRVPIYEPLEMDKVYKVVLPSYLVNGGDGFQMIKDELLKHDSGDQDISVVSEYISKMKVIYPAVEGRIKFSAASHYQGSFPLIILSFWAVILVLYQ
The assay is described as follows: Inhibition of rat recombinant ecto-5'-nucleotidase using [3H]AMP substrate. The method, boiled down:
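Purified recombinant rat enzyme in a radioactive assay with [3H]AMP as substrate at 5 μM (near Km). Compounds were screened first at 100 and 10 μM. Full concentration–response curves were run for potent compounds to obtain IC50. Inhibition mechanism: 10 substrate concentrations at three inhibitor concentrations, with velocity normalized to Vmax without inhibitor.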
One may read the pIC50 as the IC50 on a negative log10 scale, so that one unit is a factor of ten. Regarding `CCOc1ccc(C(=O)NC(=S)Nc2ccc(S(N)(=O)=O)cc2)cc1Cl`, the pIC50 was 4.33.

`NS(=O)(=O)c1ccc(NC(=O)c2cc3cc(Cl)cc(Cl)c3oc2=O)cc1`: the pIC50 is 4.13. The value for `COc1cccc2cc(C(=O)Nc3ccc(S(N)(=O)=O)cc3)c(=O)oc12` was 4.78.

Take `NS(=O)(=O)c1cc(Cl)c(NC(=O)c2c(O)[nH]c3ccccc3c2=O)c(Cl)c1`: the pIC50 was 4.81. The same measure for `Cc1oc(-c2ccc(Cl)cc2)cc1C(=O)Nc1ccc(S(N)(=O)=O)cc1`: 4.35; for `NS(=O)(=O)c1ccc(N/N=C/c2cccc(Oc3ccccc3)c2)c([N+](=O)[O-])c1`: 5.40; for `NS(=O)(=O)c1ccc(N/N=C/c2c(O)ccc3ccccc23)c([N+](=O)[O-])c1`: 5.18.

For the compound `NS(=O)(=O)c1ccc(N/N=C/c2ccc(O)cc2)c([N+](=O)[O-])c1`, the pIC50 was 5.10. The same measure for `NS(=O)(=O)c1ccc(N/N=C/c2ccccc2O)c([N+](=O)[O-])c1`: 5.02. The same measure for `Cc1c(NC(=O)c2ccc3c(c2)NC(=O)CO3)c(=O)n(-c2ccccc2)n1C`: 4.29; for `NS(=O)(=O)c1ccc(N/N=C/c2cccc(O)c2)c([N+](=O)[O-])c1`: 4.74; for `O=C(NC(=S)Nc1ccc(S(=O)(=O)c2ccc(NC(=S)NC(=O)c3ccccc3)cc2)cc1)c1ccccc1`: 5.15.
